Data taken from ChEMBL document CHEMBL4261487, “Small structural changes of the imidazopyridine diacylglycerol acyltransferase 2 (DGAT2) inhibitors produce an improved safety profile” (Medchemcomm, 2017).
Blank lines part the entries; values can stand above or below the molecule they belong to.

Key:
[1] = tested on: UGT; assay: Drug metabolism in human liver microsomes assessed as UGT-mediated glucuronidation by measuring clearance rate; assay type: ADME; settings: liver microsomes, read-out: CLH
[2] = molecular target: CYP3A4 (Homo sapiens, UniProt P08684); assay: Drug metabolism in human liver microsomes assessed as CYP3A4-mediated oxidative metabolism by measuring clearance rate; assay type: ADME; settings: liver microsomes, read-out: CLH
[3] = tested on: Rattus norvegicus; assay: Unbound AUC in Wistar Han IGS rat at 10 mg/kg, po qd administered for 14 days; assay type: ADME, organism-based; settings: in vivo, 336 h
In short: (§1)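 Wistar Han rats were dosed orally once daily for 14 days (exploratory, 5/sex/dose) or 1 month (toxicity, 10/sex/dose). Toxicokinetic satellite animals (3–4/sex/dose) were used, and steady-state systemic exposure is given as the mean of male and female values combined.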

[4] = tested on: Rattus norvegicus; assay: Unbound AUC in Wistar Han IGS rat at 500 mg/kg, po qd administered for 14 days; assay type: ADME, organism-based; settings: in vivo, 336 h; in short: as §1
[5] = tested on: Rattus norvegicus; assay: Unbound AUC in Wistar Han IGS rat at 60 mg/kg, po qd administered for 1 month; assay type: ADME, organism-based; settings: in vivo; in short: as §1
[6] = tested on: Canis familiaris; assay: Toxicity in beagle dog assessed as unscheduled death at 300 mg/kg, po qd administered for 14 days; assay type: organism-based, Canis lupus familiaris; settings: in vivo, 336 h
[7] = Toxicity in po dosed beagle dog administered as qd for 14 days; assay type: organism-based, Canis lupus familiaris; settings: in vivo
[8] = tested on: Canis familiaris; assay: Unbound Cmax in beagle dog at 10 mg/kg, po qd administered for 1 month; assay type: ADME, organism-based, Canis lupus familiaris; settings: in vivo
In short: (§2)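 Beagle dogs were dosed orally once daily in a 14-day exploratory study or 1-month toxicity studies. Steady-state systemic exposure over the 24 h dosing interval is reported as the mean of male and female values combined.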

[9] = tested on: Canis familiaris; assay: Unbound AUC in beagle dog at 2 mg/kg, po qd administered for 1 month; assay type: ADME, organism-based, Canis lupus familiaris; settings: in vivo; in short: as §2
[10] = tested on: Canis familiaris; assay: Unbound AUC in beagle dog at 10 mg/kg, po qd administered for 1 month; assay type: ADME, organism-based, Canis lupus familiaris; settings: in vivo; in short: as §2
[11] = tested on: Canis familiaris; assay: Toxicity in telemetered beagle dog assessed as multiple bouts of emesis at 75 mg/kg administered via oral gavage measured within 4 hrs of dosing; assay type: organism-based, Canis lupus familiaris; settings: in vivo
[12] = tested on: Canis familiaris; assay: Toxicity in beagle dog assessed as body weight gain at 100 mg/kg, po qd administered starting on day 11 post 150 mg/kg dosing period and continuing for 20 days; assay type: organism-based, Canis lupus familiaris; settings: in vivo, 480 h
[13] = tested on: Rattus norvegicus; assay: In vivo inhibition of DGAT2 in Wistar Han IGS rat assessed as coverage of in vitro IC50 for rat DGAT2 at 30 mg/kg, po qd administered for 1 month; assay type: functional; design: scale not given: the % may be the effect or the level left
In short: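 Wistar Han rats, once-daily oral dosing for 14 days (exploratory, 5/sex/dose) or 1 month (10/sex/dose); toxicokinetics in 3–4/sex/dose with sexes combined; coverage is the average % above rat DGAT2 IC50 at steady state over the 24 h dosing interval.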

[14] = tested on: Canis familiaris; assay: In vivo inhibition of DGAT2 in beagle dog assessed as coverage of in vitro IC50 for dog DGAT2 at 75 mg/kg, po qd administered for 14 days; assay type: functional, Canis lupus familiaris; design: scale not given: the % may be the effect or the level left
In short: (§3)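 Beagle dogs, once-daily oral dosing for 14 days or 1 month; systemic exposure with sexes combined; coverage is the average % above dog DGAT2 IC50 at steady state over the 24 h dosing interval.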

[15] = tested on: Canis familiaris; assay: In vivo inhibition of DGAT2 in beagle dog assessed as coverage of in vitro IC50 for dog DGAT2 at 5 mg/kg, po qd administered for 1 month; assay type: functional, Canis lupus familiaris; design: scale not given: the % may be the effect or the level left; in short: as §3
[16] = tested on: Canis familiaris; assay: In vivo inhibition of DGAT2 in beagle dog assessed as coverage of in vitro IC50 for dog DGAT2 at 10 mg/kg, po qd administered for 1 month; assay type: functional, Canis lupus familiaris; design: scale not given: the % may be the effect or the level left; in short: as §3
[17] = tested on: Canis familiaris; assay: In vivo inhibition of DGAT2 in beagle dog assessed as coverage of in vitro IC50 for dog DGAT2 at 50 mg/kg, po qd administered for 1 month; assay type: functional, Canis lupus familiaris; design: scale not given: the % may be the effect or the level left; in short: as §3
[18] = tested on: Canis familiaris; assay: Unbound Cmax in telemetered beagle dog at 25 mg/kg administered via oral gavage measured over 24 hrs; assay type: ADME, organism-based, Canis lupus familiaris; settings: in vivo
In short: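 Telemetered Beagle dogs given oral doses, with blood pressure and heart rate monitored after dosing alongside plasma exposure.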

[19] = tested on: Canis familiaris; assay: Toxicity in telemetered beagle dog assessed as increase in systolic pressure at 75 mg/kg administered via oral gavage measured over 24 hrs; assay type: organism-based, Canis lupus familiaris; settings: in vivo
[20] = tested on: Canis familiaris; assay: Toxicity in telemetered beagle dog assessed as emesis at 20 mg/kg, iv administered as single bolus dose over 2 mins; assay type: organism-based, Canis lupus familiaris; settings: in vivo
[21] = tested on: Canis familiaris; assay: Toxicity in telemetered beagle dog assessed as increase in systolic blood pressure at 20 mg/kg, iv administered as single bolus dose over 2 mins; assay type: organism-based, Canis lupus familiaris; settings: in vivo
[22] = molecular target: T1, Diacylglycerol O-acyltransferase 2 (Rattus norvegicus, UniProt Q5FVP8); assay: Inhibition of rat DGAT2
T1 sequence (Q5FVP8 whole entry): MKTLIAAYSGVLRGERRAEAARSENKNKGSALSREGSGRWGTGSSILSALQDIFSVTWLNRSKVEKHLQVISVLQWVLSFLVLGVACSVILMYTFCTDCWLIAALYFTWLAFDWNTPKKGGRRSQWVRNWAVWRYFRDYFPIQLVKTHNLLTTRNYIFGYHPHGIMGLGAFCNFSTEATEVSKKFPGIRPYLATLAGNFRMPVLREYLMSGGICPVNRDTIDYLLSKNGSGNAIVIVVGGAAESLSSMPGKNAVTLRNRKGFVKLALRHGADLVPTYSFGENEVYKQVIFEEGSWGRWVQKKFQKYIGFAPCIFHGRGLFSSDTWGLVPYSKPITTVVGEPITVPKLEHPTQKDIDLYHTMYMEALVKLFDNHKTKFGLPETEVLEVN

[23] = Apparent intrinsic clearance in human hepatocytes assessed per million cells; assay type: ADME, cell-based, Hepatocyte
[24] = Apparent permeability of the compound at pH 7.4; assay type: ADME; settings: not told
[25] = tested on: Canis familiaris; assay: Unbound Cmax in beagle dog at 3 mg/kg, po qd administered for 1 month; assay type: ADME, organism-based, Canis lupus familiaris; settings: in vivo
In short: (§4)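 One-month dog toxicity study with once-daily oral dosing. Toxicity groups were 2/sex/dose, and unbound peak exposure was taken from toxicokinetic sampling.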

[26] = tested on: Canis familiaris; assay: Unbound Cmax in beagle dog at 30 mg/kg, po qd administered for 1 month; assay type: ADME, organism-based, Canis lupus familiaris; settings: in vivo; in short: as §4
[27] = Ratio of Cmax in beagle dog at 3 mg/kg, po qd administered for 1 month to IC50 for in vitro inhibition of dog DGAT2; assay type: organism-based, Canis lupus familiaris; settings: in vivo
In short: (§5)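 One-month toxicity study in Beagle dogs with N = 2/sex/dose. Plasma exposure at each dose level was referenced to the dog DGAT2 enzymatic IC50, reported as the geometric mean of at least three replicates.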

[28] = Ratio of Cmax in beagle dog at 30 mg/kg, po qd administered for 1 month to IC50 for in vitro inhibition of dog DGAT2; assay type: organism-based, Canis lupus familiaris; settings: in vivo; in short: as §5
[29] = tested on: Canis familiaris; assay: Unbound AUC in beagle dog at 30 mg/kg, po qd administered for 1 month; assay type: ADME, organism-based, Canis lupus familiaris; settings: in vivo; in short: as §2
[30] = tested on: Canis familiaris; assay: In vivo inhibition of DGAT2 in beagle dog assessed as coverage of in vitro IC50 for dog DGAT2 at 30 mg/kg, po qd administered for 1 month; assay type: functional, Canis lupus familiaris; design: scale not given: the % may be the effect or the level left; in short: as §3
[31] = Ratio of Cmax in telemetered beagle dog at 50 mg/kg administered via oral gavage measured over 24 hrs to IC50 for in vitro inhibition of dog DGAT2; assay type: organism-based, Canis lupus familiaris; settings: in vivo
In short: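 Telemetered Beagle dogs given single oral doses (5, 25 and 50 mg kg–1), with systolic and diastolic blood pressure and heart rate monitored after dosing. Cmax is related to the dog DGAT2 enzymatic IC50, which is the geometric mean of at least three replicates.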

[32] = tested on: Canis familiaris; assay: Toxicity in telemetered beagle dog assessed as increase in heart rate at 25 mg/kg administered via oral gavage measured during 4 hrs of post dosing; assay type: organism-based, Canis lupus familiaris; settings: in vivo
[33] = tested on: Canis familiaris; assay: Toxicity in telemetered beagle dog assessed as emesis at 5 to 50 mg/kg administered via oral gavage measured within 4 hrs of dosing; assay type: organism-based, Canis lupus familiaris; settings: in vivo

CYP3A4, sequence (P08684 whole entry): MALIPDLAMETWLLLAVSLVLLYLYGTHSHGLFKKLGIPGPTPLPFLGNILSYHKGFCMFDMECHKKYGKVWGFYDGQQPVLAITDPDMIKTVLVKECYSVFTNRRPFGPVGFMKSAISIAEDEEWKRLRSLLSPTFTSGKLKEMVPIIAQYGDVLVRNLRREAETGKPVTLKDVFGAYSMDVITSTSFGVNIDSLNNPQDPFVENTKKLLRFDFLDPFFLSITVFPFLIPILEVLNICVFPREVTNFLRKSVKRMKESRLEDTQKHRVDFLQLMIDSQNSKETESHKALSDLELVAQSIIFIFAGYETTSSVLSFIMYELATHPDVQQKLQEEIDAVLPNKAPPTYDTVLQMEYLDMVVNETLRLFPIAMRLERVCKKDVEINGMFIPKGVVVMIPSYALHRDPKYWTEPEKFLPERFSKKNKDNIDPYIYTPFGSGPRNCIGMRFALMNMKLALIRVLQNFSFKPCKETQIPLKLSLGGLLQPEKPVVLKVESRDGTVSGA

Compound: CS(=O)(=O)O.O=C([C@@H]1CCCN(c2ccc3nc(C4(n5cc(Cl)cn5)CC4)[nH]c3n2)C1)N1CCCC1
microsomal CLint [1]: < 1.9 µL/min/mg | microsomal CLint [2]: 23.7 µL/min/mg | fAUC [3]: 1190 ng·h/mL | fAUC [4]: 88300 ng·h/mL | fAUC [5]: 22600 ng·h/mL | Activity [6]: Toxic | MTD at 336 h [7]: 75 mg/kg/day | fCmax [8]: 2030 nM | fAUC [9]: 238 ng·h/mL | fAUC [10]: 5280 ng·h/mL | Activity [11]: Toxic | Activity [12]: Non-Toxic | Activity [13]: 92% | Activity [14]: 99% | Activity [15]: 87% | Activity [16]: 97% | Activity [17]: >99% | fCmax [18]: 4.06 µM | Activity [19]: 5 mmHg | Activity [20]: Non-Toxic | Activity [21]: Non-Toxic

microsomal CLint [1]: 10.8 µL/min/mg | microsomal CLint [2]: 27.5 µL/min/mg | IC50 [22]: 155 nM | CLH(app) [23]: 16.1 µL/min | Papp [24]: 13.1 ×10⁻⁶ cm/s | fCmax [8]: 1270 nM | fAUC [10]: 2680 ng·h/mL | fCmax [25]: 454 nM | fCmax [26]: 3.76 µM | Ratio [27]: 11 | Ratio [28]: 92 | fAUC [29]: 9530 ng·h/mL
Compound: C[C@@H](c1nc2ccc(N3CCC[C@@H](C(=O)N4CCCC4)C3)nc2[nH]1)n1cc(Cl)cn1
Activity [16]: 86% | Activity [30]: 96% | fCmax [18]: 2.14 µM | Ratio [31]: 110 | Activity [32]: 10 bpm | Activity [33]: Toxic
